Screens: PubChem BioAssay, Sanford-Burnham Center for Chemical Genomics
SENP8 block-1 – inhibitors of human SENP8 protease; AID 602440; inhibition, % at 20 µM; recombinant SENP8, Nedd8 substrate fluorescence; Q96LD8; 360,000 tested, 0.64% active; in the data active means inhibition mostly above about 40%, no sharp cut-off; inactive means mostly below about 27%
Apaf1 inhib – inhibitors of human Apaf-1 apoptosome | O14727 | reconstituted apoptosome caspase-3 activity, DEVD-Rh110 fluorescence | inhibition, % at 20 µM | 330,000 tested, 0.71% active | AID 489030; active means inhibition of at least 40% at 20 µM;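 further: plate controls were DMSO wells for no effect and DEVD-CHO caspase inhibitor wells for full effect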
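System – cell-free apoptosome with Apaf-1, procaspase-3 and caspase-9 · Buffer or medium – pH 7.5 Hepes buffer with CHAPS, BSA, DTT · Also added – cytochrome c with DEVD-Rh110 · Times – 30 min compound preincubation, 50 min activation, room temperature · Technique – Rh110 fluorescence intensity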
SENP7 inh – inhibitors of human SENP7 protease; recombinant SENP7, Z-RLRGG-aminoluciferin luminescence, 40 min; AID 434973; inhibition, % at 5 µM; 330,000 tested, 1.5% active;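 active means inhibition above about 50% at the single test dose, limit read from the data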;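 further: plate controls were DMSO with enzyme for no effect and no enzyme buffer wells for full effect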
Target sequence (Q9BQF6 706-1050 limits assumed): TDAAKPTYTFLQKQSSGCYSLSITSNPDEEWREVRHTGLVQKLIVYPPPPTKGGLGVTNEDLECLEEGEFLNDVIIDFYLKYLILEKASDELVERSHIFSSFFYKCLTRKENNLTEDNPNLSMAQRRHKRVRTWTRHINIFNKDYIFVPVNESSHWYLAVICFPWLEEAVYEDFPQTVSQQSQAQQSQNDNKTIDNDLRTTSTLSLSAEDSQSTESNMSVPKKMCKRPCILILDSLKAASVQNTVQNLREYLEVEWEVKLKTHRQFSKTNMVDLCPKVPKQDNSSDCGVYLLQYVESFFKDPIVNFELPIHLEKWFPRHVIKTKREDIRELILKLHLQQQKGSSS
UBC13 polyUb – blocks human UBC13 polyubiquitin chain formation; P61088; TR-FRET; inhibition, % at 20 µM; 330,000 tested, 0.47% active; in the data active means inhibition above about 45%, passing the limit was not always enough
SENP8 block-2 – inhibitors of human SENP8 protease; Q96LD8; purified SENP8, Z-RLRGG-aminoluciferin cleavage, luminescence; inhibition, % at 10 µM; 330,000 tested, 1.2% active; AID 2540; in the data active means inhibition above about 50%
SENP6 block – inhibitors of human SENP6 protease; Q9GZR1; Recombinant SENP6 catalytic domain, aminoluciferin luminescence; inhibition, % at 10 µM; 330,000 tested, 1.8% active;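 active means inhibition above about 50% at the single tested dose, limit read from the data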;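 further: plate controls were DMSO wells with enzyme for no effect and DMSO wells lacking enzyme for full effect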
SENP8 confirm – confirmation of human SENP8 protease inhibitors; shares compounds with SENP7 inh; Recombinant SENP8, Z-RLRGG-aminoluciferin luminescence, 60 min; inhibition, % at 12.5 µM; 6,200 tested, 40% active;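 active means mean inhibition across replicates above about 50%, limit read from the data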
SENP6 confirm – confirmation of human SENP6 protease inhibitors; shares compounds with SENP7 inh; recombinant SENP6, Z-RLRGG-aminoluciferin luminescence; inhibition, % at 12.5 µM; 6,200 tested, 58% active
SENP7 confirm – human SENP7 inhibition, confirmed | shares compounds with SENP7 inh | recombinant SENP7, Z-RLRGG-aminoluciferin luminescence, 40 min | inhibition, % at 12.5 µM | 6,200 tested, 69% active | AID 488917
Casp3 select – inhibits human caspase-3 in SENP selectivity test | shares compounds with SENP7 inh | AID 488918 | purified caspase-3, Z-DEVD-aminoluciferin luminescence, 60 min | inhibition, % at 12.5 µM | 6,200 tested, 60% active;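 active means mean inhibition above about 50%, limit read from the data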;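 further: plate controls were enzyme with DMSO for no effect and wells without caspase-3 for full effect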
Target sequence (P42574 28-227 limits assumed): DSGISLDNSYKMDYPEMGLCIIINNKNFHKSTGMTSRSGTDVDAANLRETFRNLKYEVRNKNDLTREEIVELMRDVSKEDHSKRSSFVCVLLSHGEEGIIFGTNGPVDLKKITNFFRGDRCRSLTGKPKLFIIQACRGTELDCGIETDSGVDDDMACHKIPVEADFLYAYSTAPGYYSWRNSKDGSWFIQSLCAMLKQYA
Luc interf – luminescence interference (SENP counter-screen); 6,200 tested, 39% active; inhibition, % at 12.5 µM; AID 488919; Pre-incubated SENP8/Z-RLRGG-aminoluciferin, luciferase luminescence interference; shares compounds with SENP7 inh;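 active means mean inhibition above about 50% when retested at one dose, limit read from the data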;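 further: plate controls were DMSO wells with completed reaction for no effect and substrate without enzyme for full effect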
* marks the source's active call; other numbers are inactive results; i = inactive; nt = no result given. Only some compounds are listed: those with a hit (about 3% of all), similar ones and a draw of the others.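 How the source made its calls, unless noted: active means mean inhibition above about 50% in the one-dose retest (limit read from the data); inactive means the rest.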

SMILES	SENP8 block-1	Apaf1 inhib	SENP7 inh	UBC13 polyUb	SENP8 block-2	SENP6 block	SENP8 confirm	SENP6 confirm	SENP7 confirm	Casp3 select	Luc interf
CCCCNC(=O)C[C@@H]1C[C@@]2(C(=O)OCC)CCC=C2N(Cc2ccc(Cl)cc2Cl)C1=O	4	nt	nt	nt	nt	nt	nt	nt	nt	nt	nt
CCOc1ccc(NC(=O)CN2C(=O)NC(CCc3ccccc3)C2=O)cc1OCC (stereo not given)	10	7	1	1	-7	68*	9	3	-3	-3	-8
O=C(Nc1ccc(S(=O)(=O)Nc2ncccn2)cc1)c1nn(Cc2ccccc2)c(=O)c2ccccc12	2	18	17	-6	66*	85*	4	17	26	36	9
COc1cccc(Nc2nc(-c3sc(NC(=O)CC(C)C)nc3C)cs2)c1	-77	9	7	-17	3	-13	nt	nt	nt	nt	nt
O=C(Nc1ccc(F)c([N+](=O)[O-])c1)c1ccc2c(c1)OCCO2	9	10	69*	3	29	57*	31	41	87*	61*	40
CCOC(=O)c1nnn(CC(=O)N2N=C(c3ccccc3)CC2c2ccccc2)c1C(=O)OCC (stereo not given)	7	28	-18	-3	-8	-10	nt	nt	nt	nt	nt
CCc1nc2ccc(C(=O)NCc3ccc(OC)cc3)cn2c1N(C)CCC(C)C	-11	nt	nt	nt	nt	nt	nt	nt	nt	nt	nt
CC(C)(c1ccccc1)c1ccc(OCc2ccc(C(=O)O)o2)cc1	18	11	12	-3	61*	73*	6	73*	73*	6	78*
CCC1CCCCN1C(=O)COC(=O)c1cncc(Br)c1 (stereo not given)	-6	nt	nt	nt	nt	nt	nt	nt	nt	nt	nt
Cc1ccc(S(=O)(=O)NCc2ccccc2)cc1C(=O)N1CCN(S(=O)(=O)c2ccccc2F)CC1	15	nt	nt	nt	nt	nt	nt	nt	nt	nt	nt
CCC(c1nnnn1-c1ccc2c(c1)OCCO2)N1CCN(Cc2c(F)cccc2Cl)CC1 (stereo not given)	12	nt	nt	nt	nt	nt	nt	nt	nt	nt	nt
O=C(/C=C/Nc1ccc(F)cc1F)c1cccs1	-138	-1	99*	5	97*	96*	-8	100*	104*	98*	27
CC1CCN(S(=O)(=O)c2ccc(NC(=O)CCN3C(=O)c4ccccc4C3=O)cc2)CC1	14	-11	-2	9	-2	-5	nt	nt	nt	nt	nt
O=C(Nc1ccccn1)c1ccc2ccccc2n1	10	-1	89*	4	80*	90*	-4	85*	97*	86*	85*
CC(C)C(=O)Nc1nnc(CSCc2ccccc2F)s1	2	18	-11	-9	-11	-18	nt	nt	nt	nt	nt
Clc1ccccc1-c1nc(-c2ccncc2)no1	12	3	80*	-1	75*	81*	82*	84*	97*	84*	71*
O=c1nc(N/N=C/C=C/c2ccccc2)cn[nH]1	20	-9	53*	-22	21	48	10	7	24	32	8
O=C1c2ccccc2-c2ccc(C(=O)N3CCOCC3)cc21	17	-1	0	-5	5	-8	nt	nt	nt	nt	nt
CCOC(=O)c1nnsc1NC(=O)Nc1ccc(OC)cc1	5	-4	51*	-3	-8	-17	13	10	10	12	-4
COc1ccc(C(=O)Nc2ccc3c(c2)OCCO3)cc1Br	11	11	61*	2	56*	72*	8	5	80*	54*	-1
Cc1nc(-c2ccccc2)sc1C(=O)O	9	6	36	4	40	43	nt	nt	nt	nt	nt
CC(=O)NCCNc1nc2cc(-c3cscc3C)sc2c(=O)n1C	-64	nt	nt	nt	nt	nt	nt	nt	nt	nt	nt
Cc1ccc(C(=O)Nc2ccc3nccnc3c2)cc1	-396	-7	73*	-2	51*	67*	56*	55*	87*	83*	27
O=c1c(N2CCOCC2)coc2ccccc12	-1	-4	0	7	-2	-6	nt	nt	nt	nt	nt
COc1cc(/C=C(\C#N)c2nc(-c3cc4ccccc4oc3=O)cs2)ccc1O	-88	17	3	-55	1	-4	nt	nt	nt	nt	nt
SMILES	SENP8 block-1	Apaf1 inhib	SENP7 inh	UBC13 polyUb	SENP8 block-2	SENP6 block	SENP8 confirm	SENP6 confirm	SENP7 confirm	Casp3 select	Luc interf
Cc1cccc(NC(=O)c2ccc3ccccc3n2)c1C	20	17	77*	-1	65*	88*	13	84*	97*	72*	58*
COCCN1C(=O)Cc2c1nc(N)c1c(N)nc(N3CCN(c4ccc(F)cc4)CC3)c(C#N)c21	-453	10	12	0	-3	-2	nt	nt	nt	nt	nt
COc1cccc(CNC(=O)CCC2CCCN(C(=O)c3cc4ccccc4o3)C2)c1 (stereo not given)	7	5	52*	17	54*	21	0	62*	89*	76*	59*
Cn1nc(/C=C/c2ccccc2)ccc1=O	-396	-2	58*	7	41	54*	28	32	76*	76*	55*
COc1ccc(N2C(=O)c3ccccc3C2=O)cc1	12	-8	14	-8	1	-6	nt	nt	nt	nt	nt
N#Cc1c(/N=C/c2cc3ccccc3s2)sc2c1CCC2	10	12	-14	-19	-17	-24	nt	nt	nt	nt	nt
Cc1cccc(N=Nc2cnc(N)s2)c1	12	12	47	-12	18	55*	52*	44	70*	24	22
Cc1cccc(NC(=O)c2ccc3nccnc3c2)n1	-13	15	3	-9	-4	8	nt	nt	nt	nt	nt
Cc1ccc(C(=O)Nc2ncc(C)s2)o1	-1	-2	67*	-22	35	60*	62*	58*	87*	90*	67*
Cc1nn(Cc2ccccc2)c(C)c1C(=O)N1CCN(CC(=O)Nc2ccc(F)cc2)CC1	13	0	53*	-5	0	-3	-12	-6	-6	-2	-7
Cc1csc(NC(=O)c2ccc(C(=O)Nc3nc(C)cs3)cc2)n1	nt	0	14	7	17	25	nt	nt	nt	nt	nt
CCC(C)NC(=O)C1CCN(C(=O)N(C)C)CC1 (stereo not given)	15	-8	102*	0	-5	5	-1	-1	-4	-4	-6
O=C1NC[C@H](CCCCN2C[C@H](Cc3ccc(O)cc3)N(CC3CCCCC3)C(=O)C2=O)N(Cc2ccccc2)C1=O	8	nt	nt	nt	nt	nt	nt	nt	nt	nt	nt
